Test results from BindingDB's records for doi:10.1021/jm2005767 (Virginia Commonwealth University, 2011).

Molecular target: Prothrombin (Homo sapiens, UniProt P00734)
Test: Inhibition of human alpha-thrombin assessed as spectrozyme TH hydrolysis after 10 mins by spectrophotometric analysis
Procedure, shortened: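 Human α-thrombin (~5 nM initial) preincubated 10 min with inhibitor (4 μg/ml to 5 mg/ml stocks) at 25 °C. Buffer: 20 mM Tris-HCl pH 7.4, 100 mM NaCl, 2.5 mM CaCl2, 0.1% PEG 8000. Fractional residual activity fitted to logistic equation (Hill slope fixed at 1) for IC50 and efficacy ΔY.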

IC50: > 2.5 mM
Structure (SMILES): CCOC(=O)c1c(C)oc2cc(OC(=O)N3CCOCC3)c(OS(=O)(=O)O)cc12
